In ChEMBL document CHEMBL3244382, “Structural requirements for antileukemic activity among the naturally occurring and semisynthetic maytansinoids” (J Med Chem, 1978):
In brackets after ≈: the same amount, converted by molar mass. Activity calls are given as the source filed them.

Columns and labels:
[1] = tested on: Mus musculus; assay: Toxicity in PS mouse allografted with mouse P388 cells assessed as change in body weight at 3.1 ug/kg relative to control; type: organism-based; conditions: in vivo, 0.0031 mg/kg
How it was run: (§1)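 P388 (PS) leukemia in mice, 6 mice per dose group. Weight change is the difference in grams between treated and control animals. Survivors are recorded on toxicity day, normally 4 days after the first injection.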

[2] = tested on: Mus musculus; assay: Toxicity in PS mouse allografted with mouse P388 cells assessed as change in body weight at 0.8 ug/kg relative to control; type: organism-based; conditions: in vivo, 0.0008 mg/kg
How it was run: (§2)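 PS (P388 leukemia) mice, six per dose group. Toxicity read as the difference in grams between the weights of treated and control animals.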

[3] = tested on: Mus musculus; assay: Toxicity in PS mouse allografted with mouse P388 cells assessed as survival at 50 ug/kg after 4 days; type: organism-based; conditions: in vivo, 0.05 mg/kg, 96 h
How it was run: (§3)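 PS (P388) leukemic mice, six started per dose group. Toxicity scored as survivors on the toxicity day over the number of mice started. The toxicity day is normally 4 days after the first injection.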

[4] = tested on: Mus musculus; assay: Toxicity in PS mouse allografted with mouse P388 cells assessed as survival at 100 ug/kg after 4 days; type: organism-based; conditions: in vivo, 0.1 mg/kg, 96 h; how it was run: as §3
[5] = tested on: Mus musculus; assay: Toxicity in PS mouse allografted with mouse P388 cells assessed as survival at 25 ug/kg after 4 days; type: organism-based; conditions: in vivo, 0.025 mg/kg, 96 h; how it was run: as §3
[6] = tested on: Mus musculus; assay: Toxicity in PS mouse allografted with mouse P388 cells assessed as survival at 12.5 ug/kg after 4 days; type: organism-based; conditions: in vivo, 0.0125 mg/kg, 96 h; how it was run: as §3
[7] = tested on: Mus musculus; assay: Toxicity in PS mouse allografted with mouse P388 cells assessed as survival at 6.2 ug/kg after 4 days; type: organism-based; conditions: in vivo, 0.0062 mg/kg, 96 h; how it was run: as §3
[8] = tested on: Mus musculus; assay: Toxicity in PS mouse allografted with mouse P388 cells assessed as survival at 3.1 ug/kg after 4 days; type: organism-based; conditions: in vivo, 0.0031 mg/kg, 96 h; how it was run: as §3
[9] = tested on: Mus musculus; assay: Toxicity in PS mouse allografted with mouse P388 cells assessed as survival at 1.6 ug/kg after 4 days; type: organism-based; conditions: in vivo, 0.0016 mg/kg, 96 h; how it was run: as §3
[10] = tested on: Mus musculus; assay: Toxicity in PS mouse allografted with mouse P388 cells assessed as survival at 0.8 ug/kg after 4 days; type: organism-based; conditions: in vivo, 0.0008 mg/kg, 96 h; how it was run: as §3
[11] = tested on: Mus musculus; assay: Toxicity in PS mouse allografted with mouse P388 cells assessed as survival at 200 ug/kg after 4 days; type: organism-based; conditions: in vivo, 0.2 mg/kg, 96 h; how it was run: as §3
[12] = tested on: Mus musculus; assay: Toxicity in PS mouse allografted with mouse P388 cells assessed as survival at 1.5 ug/kg after 4 days; type: organism-based; conditions: in vivo, 0.0015 mg/kg, 96 h; how it was run: as §3
[13] = tested on: Mus musculus; assay: Toxicity in PS mouse allografted with mouse P388 cells assessed as change in body weight at 100 ug/kg relative to control; type: organism-based; conditions: in vivo, 0.1 mg/kg; how it was run: as §1
[14] = tested on: Mus musculus; assay: Toxicity in PS mouse allografted with mouse P388 cells assessed as change in body weight at 50 ug/kg relative to control; type: organism-based; conditions: in vivo, 0.05 mg/kg; how it was run: as §1
[15] = tested on: Mus musculus; assay: Toxicity in PS mouse allografted with mouse P388 cells assessed as change in body weight at 25 ug/kg relative to control; type: organism-based; conditions: in vivo, 0.025 mg/kg; how it was run: as §1
[16] = tested on: Mus musculus; assay: Toxicity in PS mouse allografted with mouse P388 cells assessed as change in body weight at 12.5 ug/kg relative to control; type: organism-based; conditions: in vivo, 0.0125 mg/kg; how it was run: as §1
[17] = tested on: Mus musculus; assay: Toxicity in PS mouse allografted with mouse P388 cells assessed as change in body weight at 6.2 ug/kg relative to control; type: organism-based; conditions: in vivo, 0.0062 mg/kg; how it was run: as §1
[18] = tested on: Mus musculus; assay: Toxicity in PS mouse allografted with mouse P388 cells assessed as change in body weight at 200 ug/kg relative to control; type: organism-based; conditions: in vivo, 0.2 mg/kg; how it was run: as §1
[19] = tested on: Mus musculus; assay: Toxicity in PS mouse allografted with mouse P388 cells assessed as change in body weight at 1.5 ug/kg relative to control; type: organism-based; conditions: in vivo, 0.0015 mg/kg; how it was run: as §2
[20] = tested on: P388; assay: Antitumor activity against mouse P388 cells allografted in PS mouse assessed as median survival time at 100 ug/kg relative to control; type: functional
How it was run: (§4)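 P388 leukemia (PS) in mice, six mice started per dose group. Read-out is T/C: median survival time of the treated group divided by that of the untreated control group, expressed as a percent. The NIH protocol counts a compound as active when T/C > 125%.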

[21] = tested on: P388; assay: Antitumor activity against mouse P388 cells allografted in PS mouse assessed as median survival time at 50 ug/kg relative to control; type: functional; how it was run: as §4
[22] = tested on: P388; assay: Antitumor activity against mouse P388 cells allografted in PS mouse assessed as median survival time at 25 ug/kg relative to control; type: functional; how it was run: as §4
[23] = tested on: P388; assay: Antitumor activity against mouse P388 cells allografted in PS mouse assessed as median survival time at 12.5 ug/kg relative to control; type: functional; how it was run: as §4
[24] = tested on: P388; assay: Antitumor activity against mouse P388 cells allografted in PS mouse assessed as median survival time at 6.2 ug/kg relative to control; type: functional; how it was run: as §4
[25] = tested on: P388; assay: Antitumor activity against mouse P388 cells allografted in PS mouse assessed as median survival time at 3.1 ug/kg relative to control; type: functional; how it was run: as §4
[26] = tested on: P388; assay: Antitumor activity against mouse P388 cells allografted in PS mouse assessed as median survival time at 0.8 ug/kg relative to control; type: functional; how it was run: as §4
[27] = tested on: P388; assay: Antitumor activity against mouse P388 cells allografted in PS mouse assessed as median survival time at 200 ug/kg relative to control; type: functional; how it was run: as §4
[28] = tested on: P388; assay: Antitumor activity against mouse P388 cells allografted in PS mouse assessed as median survival time at 1.5 ug/kg relative to control; type: functional; how it was run: as §4
[29] = tested on: KB; assay: Cytotoxicity against human KB cells; type: functional; conditions: read-out: ED50 (the source's name)
[30] = molecular target: Tubulin (Homo sapiens) (UniProt P68371+Q9H4B7+P0DPH7+P68366+Q13509+Q71U36+P04350+Q3ZCM7+P07437+P68363+Q9BQE3+Q6PEY2+Q13885+Q9BVA1+Q9BUF5); assay: Inhibition of brain tubulin polymerization (unknown origin) at 37 degC by spectrophotometry
[31] = tested on: Paracentrotus lividus; assay: Antimitotic activity against sea urchin eggs assessed as drug level causing inhibition of mitosis; type: functional; conditions: Egg
[32] = tested on: Mus musculus; assay: Toxicity in PS mouse allografted with mouse P388 cells assessed as change in body weight at 0.4 ug/kg relative to control; type: organism-based; conditions: in vivo, 0.0004 mg/kg; how it was run: as §2
[33] = tested on: Mus musculus; assay: Toxicity in PS mouse allografted with mouse P388 cells assessed as change in body weight at 0.2 ug/kg relative to control; type: organism-based; conditions: in vivo, 0.0002 mg/kg; how it was run: as §2
[34] = tested on: Mus musculus; assay: Toxicity in PS mouse allografted with mouse P388 cells assessed as survival at 0.4 ug/kg after 4 days; type: organism-based; conditions: in vivo, 0.0004 mg/kg, 96 h; how it was run: as §3
[35] = tested on: Mus musculus; assay: Toxicity in PS mouse allografted with mouse P388 cells assessed as survival at 0.2 ug/kg after 4 days; type: organism-based; conditions: in vivo, 0.0002 mg/kg, 96 h; how it was run: as §3
[36] = tested on: Mus musculus; assay: Toxicity in PS mouse allografted with mouse P388 cells assessed as survival at 6.3 ug/kg after 4 days; type: organism-based; conditions: in vivo, 0.0063 mg/kg, 96 h; how it was run: as §3
[37] = tested on: Mus musculus; assay: Toxicity in PS mouse allografted with mouse P388 cells assessed as survival at 1.1 ug/kg after 4 days; type: organism-based; conditions: in vivo, 0.0011 mg/kg, 96 h; how it was run: as §3
[38] = tested on: Mus musculus; assay: Toxicity in PS mouse allografted with mouse P388 cells assessed as change in body weight at 6.3 ug/kg relative to control; type: organism-based; conditions: in vivo, 0.0063 mg/kg; how it was run: as §1
[39] = tested on: Mus musculus; assay: Toxicity in PS mouse allografted with mouse P388 cells assessed as change in body weight at 1.1 ug/kg relative to control; type: organism-based; conditions: in vivo, 0.0011 mg/kg; how it was run: as §1
[40] = tested on: P388; assay: Antitumor activity against mouse P388 cells allografted in PS mouse assessed as median survival time at 0.4 ug/kg relative to control; type: functional; how it was run: as §4
[41] = tested on: P388; assay: Antitumor activity against mouse P388 cells allografted in PS mouse assessed as median survival time at 0.2 ug/kg relative to control; type: functional; how it was run: as §4
[42] = tested on: P388; assay: Antitumor activity against mouse P388 cells allografted in PS mouse assessed as median survival time at 6.3 ug/kg relative to control; type: functional; how it was run: as §4
[43] = tested on: P388; assay: Antitumor activity against mouse P388 cells allografted in PS mouse assessed as median survival time at 1.1 ug/kg relative to control; type: functional; how it was run: as §4

SMILES | Activity [1] [g] | Activity [2] [g] | Activity [3] | Activity [4] | Activity [5] | Activity [6] | Activity [8] | Activity [10] | Activity [13] [g] | Activity [14] [g] | Activity [15] [g] | Activity [16] [g] | T/C [20] [%] | T/C [21] [%] | T/C [22] [%] | T/C [23] [%] | T/C [25] [%] | T/C [26] [%] | EC50 [29] [ng/mL] | inhibition [30] | further results
COc1cc2cc(c1Cl)N(C)C(=O)C[C@H](OC(C)=O)[C@]1(C)O[C@H]1[C@H](C)[C@@H]1C[C@@](O)(NC(=O)O1)[C@H](OC)/C=C/C=C(\C)C2 | -1 | 0 | Non-toxic | Non-toxic | Non-toxic | Non-toxic | Non-toxic | Non-toxic | -0.6 | -0.3 | -1.2 | 0.3 | 230 | 183 | 173 | 158 | 133 | 110 | 0.0018 (≈ 0.00296 nM) | Active | Activity [7]: Non-toxic; Activity [9]: Non-toxic; Activity [11]: Non-toxic; Activity [12]: Non-toxic; Activity [17]: 0.5 g; Activity [18]: -3.7 g; Activity [19]: -1.1 g; T/C [24]: 150%; T/C [27]: 100%; T/C [28]: 150%; Activity [31]: 1 ×10⁻⁸ mol/L
COc1cc2cc(c1Cl)N(C)C(=O)/C=C/[C@]1(C)O[C@H]1[C@H](C)[C@@H]1C[C@@](O)(NC(=O)O1)[C@H](OC)/C=C/C=C(\C)C2 | 0.4 | 2.8 | Non-toxic | Non-toxic | Non-toxic | Non-toxic | Non-toxic | Non-toxic | 1 | 2.6 | 1.7 | 1 | 110 | <80 | <80 | <80 | 90 | 90 | 25 (≈ 45.7 nM) | Active | Activity [32]: 2.5 g; Activity [33]: 2.1 g; Activity [34]: Non-toxic; Activity [35]: Non-toxic; Activity [36]: Non-toxic; Activity [37]: Non-toxic; Activity [38]: 0.3 g; Activity [39]: 2 g; T/C [40]: 90%; T/C [41]: 90%; T/C [42]: <80%; T/C [43]: 90%; Activity [31]: 1 µM
